Calls of active or inactive are those of the source. No cut-off for these calls is given here.
Columns and labels:
[1] = target: Neuronal acetylcholine receptor; alpha3/beta4 (Rattus norvegicus, UniProt P04757+P12392); assay: Displacement of [3H]epibatidine from rat alpha3beta4 nAChR transfected in HEK293 cells after 2 hrs by beta-plate counting analysis; type: cell-based
How it was run: (§1)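 Cell lines KXα3β4R2 and KXα4β2R2 (rat receptors) were used. Membranes were prepared by homogenizing cells in 50 mM Tris pH 7.4 and centrifuging twice at 20000g. They were incubated 2 h at room temperature with 0.3 nM [3H]epibatidine plus test sample, then filtered on PEI-soaked glass fiber and counted. Nonspecific binding was defined by 1 µM AT-1001 or 0.1 µM epibatidine. Ki was obtained by Cheng–Prusoff; runs were in triplicate, at least twice.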

[2] = target: T1, Neuronal acetylcholine receptor; alpha4/beta2 (Rattus norvegicus, UniProt P09483+P12390); assay: Displacement of [3H]epibatidine from rat alpha4beta2 nAChR transfected in HEK293 cells after 2 hrs by beta-plate counting analysis; type: cell-based; how it was run: as §1
T1 sequence (P09483 whole entry): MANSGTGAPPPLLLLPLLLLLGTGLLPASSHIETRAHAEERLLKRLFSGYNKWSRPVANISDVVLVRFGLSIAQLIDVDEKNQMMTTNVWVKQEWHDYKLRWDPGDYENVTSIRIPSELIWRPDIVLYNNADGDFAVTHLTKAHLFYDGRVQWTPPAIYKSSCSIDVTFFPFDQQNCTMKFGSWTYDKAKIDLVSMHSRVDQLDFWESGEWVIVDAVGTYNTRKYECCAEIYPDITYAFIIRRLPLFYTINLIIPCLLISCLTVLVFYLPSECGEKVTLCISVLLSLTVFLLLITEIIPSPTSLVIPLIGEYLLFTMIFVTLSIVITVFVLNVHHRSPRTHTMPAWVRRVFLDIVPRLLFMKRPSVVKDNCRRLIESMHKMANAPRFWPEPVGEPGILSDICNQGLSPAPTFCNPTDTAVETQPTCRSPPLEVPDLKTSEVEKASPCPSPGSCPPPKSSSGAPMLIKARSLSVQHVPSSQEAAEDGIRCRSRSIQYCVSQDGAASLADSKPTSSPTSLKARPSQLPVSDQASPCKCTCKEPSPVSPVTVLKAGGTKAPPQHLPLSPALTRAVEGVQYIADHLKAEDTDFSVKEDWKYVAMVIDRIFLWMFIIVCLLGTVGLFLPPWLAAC
T1 sequence (P12390 whole entry): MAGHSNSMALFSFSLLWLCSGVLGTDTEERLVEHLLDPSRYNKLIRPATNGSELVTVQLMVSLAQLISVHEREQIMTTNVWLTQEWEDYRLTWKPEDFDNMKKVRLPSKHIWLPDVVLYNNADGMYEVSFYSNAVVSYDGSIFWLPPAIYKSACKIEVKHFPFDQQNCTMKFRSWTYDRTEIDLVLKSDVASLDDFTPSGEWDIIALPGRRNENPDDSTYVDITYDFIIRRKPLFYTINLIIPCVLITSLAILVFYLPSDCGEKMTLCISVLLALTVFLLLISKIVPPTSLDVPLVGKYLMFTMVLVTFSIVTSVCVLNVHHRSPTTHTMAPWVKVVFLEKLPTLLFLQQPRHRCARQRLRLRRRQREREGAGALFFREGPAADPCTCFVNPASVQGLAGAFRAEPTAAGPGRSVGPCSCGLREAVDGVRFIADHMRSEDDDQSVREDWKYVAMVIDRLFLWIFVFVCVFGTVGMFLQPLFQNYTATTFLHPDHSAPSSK

[3] = system: HEK293; assay: Selectivity ratio for rat alpha3beta4 nAChR transfected in HEK293 cells to rat alpha4beta2 nAChR transfected in HEK293 cells; type: cell-based
[4] = target: T1, Neuronal acetylcholine receptor; alpha4/beta2; assay: Antagonist activity at rat alpha4beta2 nAChR transfected in HEK293 cells after 10 mins by fluorescence assay in presence of nicotine; type: cell-based
How it was run: (§2)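 Transfected HEK cells were seeded at 4000/well the day before and loaded with blue membrane-potential dye in HBSS/20 mM HEPES pH 7.4 at 37 °C for 20 min. […] Fluorescence (ex 530, em 550–580) was recorded every 3 s for 120 s on a FlexStation.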

[5] = target: T2, Neuronal acetylcholine receptor; alpha4/beta2 (Rattus norvegicus) (UniProt P09483+P12390); assay: Agonist activity at rat alpha4beta2 nAChR transfected in HEK293 cells assessed as change in membrane potential measured every 3 secs for 120 secs by fluorescence assay; type: cell-based
How it was run: (§3)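 Membrane potential read with blue potentiometric dye on a FlexStation. Transfected HEK cells were seeded at 4000/well one day ahead, washed, then loaded with dye in HBSS containing 20 mM HEPES, pH 7.4, for 30 min at 37 °C. Compound was then dispensed automatically and fluorescence (ex 530, em 550–580) recorded every 3 s for 120 s.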

[6] = target: T2, Neuronal acetylcholine receptor; alpha4/beta2 (Rattus norvegicus); assay: Noncompetitive inhibition of nicotine-induced rat alpha4beta2 nAChR transfected in HEK293 cells assessed as stimulation of membrane potential after 10 mins by fluorescence assay; type: cell-based; how it was run: as §2
[7] = target: T3, Neuronal acetylcholine receptor; alpha3/beta4 (Rattus norvegicus) (UniProt P04757+P12392); assay: Agonist activity at rat alpha3beta4 nAChR transfected in HEK293 cells assessed as change in membrane potential measured every 3 secs for 120 secs by fluorescence assay; type: cell-based; how it was run: as §3
[8] = target: T2, Neuronal acetylcholine receptor; alpha4/beta2 (Rattus norvegicus); assay: Noncompetitive inhibition of nicotine-induced rat alpha4beta2 nAChR transfected in HEK293 cells assessed as stimulation of membrane potential at 0.3 uM after 10 mins by fluorescence assay; type: cell-based; design: scale not given: the % may be the effect or the level left; how it was run: as §2
[9] = species: Rattus norvegicus; assay: Selectivity ratio of Ki for rat alpha3beta4 nAChR to Ki for rat alpha4beta2 nAChR
How it was run: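 Selectivity was calculated from [3H]epibatidine-binding Ki values as (Ki α3β4 − Ki α4β2)/Ki α4β2.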

[10] = target: T3, Neuronal acetylcholine receptor; alpha3/beta4 (Rattus norvegicus); assay: Antagonist activity at rat alpha3beta4 nAChR transfected in HEK293 cells assessed as inhibition of nicotine-induced membrane potential stimulation at 10 uM after 10 mins by fluorescence assay; type: cell-based; how it was run: as §2
[11] = target: Nicotinic acetylcholine receptor alpha3/beta4/alpha5 (Homo sapiens, UniProt P30532+P30926+P32297); assay: Binding affinity to alpha3beta4alpha5 nAChR (unknown origin); type: protein-complex assay
Nicotinic acetylcholine receptor alpha3/beta4/alpha5, sequence (P30926 whole entry): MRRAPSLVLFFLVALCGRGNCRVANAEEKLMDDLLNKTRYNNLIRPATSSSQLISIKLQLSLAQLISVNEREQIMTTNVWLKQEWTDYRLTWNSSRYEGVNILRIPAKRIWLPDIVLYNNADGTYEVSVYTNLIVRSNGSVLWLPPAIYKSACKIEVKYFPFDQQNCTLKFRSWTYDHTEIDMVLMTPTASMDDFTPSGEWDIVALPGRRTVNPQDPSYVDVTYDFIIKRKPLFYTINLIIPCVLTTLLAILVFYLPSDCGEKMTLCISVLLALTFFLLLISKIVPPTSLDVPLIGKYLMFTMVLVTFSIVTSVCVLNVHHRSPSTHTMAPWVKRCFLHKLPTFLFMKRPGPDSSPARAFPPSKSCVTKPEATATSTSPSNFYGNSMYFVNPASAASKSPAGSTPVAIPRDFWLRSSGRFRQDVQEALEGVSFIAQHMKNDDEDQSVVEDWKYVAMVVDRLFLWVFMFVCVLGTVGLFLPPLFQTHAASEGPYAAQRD
Nicotinic acetylcholine receptor alpha3/beta4/alpha5, sequence (P32297 whole entry): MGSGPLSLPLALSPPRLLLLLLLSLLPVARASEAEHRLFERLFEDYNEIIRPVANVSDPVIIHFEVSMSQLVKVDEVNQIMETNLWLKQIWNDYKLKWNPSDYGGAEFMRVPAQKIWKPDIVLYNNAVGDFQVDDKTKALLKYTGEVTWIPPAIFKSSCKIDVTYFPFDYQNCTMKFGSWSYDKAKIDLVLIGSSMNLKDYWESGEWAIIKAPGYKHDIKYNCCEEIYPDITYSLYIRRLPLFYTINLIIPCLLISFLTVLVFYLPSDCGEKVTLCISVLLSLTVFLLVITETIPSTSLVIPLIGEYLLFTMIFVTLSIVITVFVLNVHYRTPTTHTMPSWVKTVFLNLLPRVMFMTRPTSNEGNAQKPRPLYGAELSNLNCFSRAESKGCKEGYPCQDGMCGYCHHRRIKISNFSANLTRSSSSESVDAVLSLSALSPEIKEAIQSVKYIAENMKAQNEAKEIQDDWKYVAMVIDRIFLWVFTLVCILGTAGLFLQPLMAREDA
Nicotinic acetylcholine receptor alpha3/beta4/alpha5, sequence (P30532 whole entry): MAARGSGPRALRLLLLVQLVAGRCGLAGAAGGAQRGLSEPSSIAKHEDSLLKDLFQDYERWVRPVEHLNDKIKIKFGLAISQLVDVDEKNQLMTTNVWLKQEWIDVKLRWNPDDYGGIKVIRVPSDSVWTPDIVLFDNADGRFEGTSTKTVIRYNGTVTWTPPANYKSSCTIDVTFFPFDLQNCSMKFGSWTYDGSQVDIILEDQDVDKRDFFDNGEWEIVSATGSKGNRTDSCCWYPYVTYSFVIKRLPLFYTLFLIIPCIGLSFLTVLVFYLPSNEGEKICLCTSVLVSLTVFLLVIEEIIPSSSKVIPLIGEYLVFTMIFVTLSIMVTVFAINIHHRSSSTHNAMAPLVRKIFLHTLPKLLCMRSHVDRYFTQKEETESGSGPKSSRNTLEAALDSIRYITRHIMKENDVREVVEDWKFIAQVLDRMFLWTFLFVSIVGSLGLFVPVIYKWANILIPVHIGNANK

[12] = target: T2, Neuronal acetylcholine receptor; alpha4/beta2 (Rattus norvegicus); assay: Inverse agonist activity at nicotine-induced rat alpha4beta2 nAChR activation transfected in HEK293 cells; type: cell-based
[13] = target: T2, Neuronal acetylcholine receptor; alpha4/beta2 (Rattus norvegicus); assay: Noncompetitive inhibition of nicotine-induced rat alpha4beta2 nAChR transfected in HEK293 cells assessed as stimulation of membrane potential at 1 uM after 10 mins by fluorescence assay; type: cell-based; design: scale not given: the % may be the effect or the level left; how it was run: as §2
[14] = target: T2, Neuronal acetylcholine receptor; alpha4/beta2 (Rattus norvegicus); assay: Noncompetitive inhibition of nicotine-induced rat alpha4beta2 nAChR transfected in HEK293 cells assessed as stimulation of membrane potential at 3 uM after 10 mins by fluorescence assay; type: cell-based; design: scale not given: the % may be the effect or the level left; how it was run: as §2

Neuronal acetylcholine receptor; alpha3/beta4, sequence (P04757 whole entry): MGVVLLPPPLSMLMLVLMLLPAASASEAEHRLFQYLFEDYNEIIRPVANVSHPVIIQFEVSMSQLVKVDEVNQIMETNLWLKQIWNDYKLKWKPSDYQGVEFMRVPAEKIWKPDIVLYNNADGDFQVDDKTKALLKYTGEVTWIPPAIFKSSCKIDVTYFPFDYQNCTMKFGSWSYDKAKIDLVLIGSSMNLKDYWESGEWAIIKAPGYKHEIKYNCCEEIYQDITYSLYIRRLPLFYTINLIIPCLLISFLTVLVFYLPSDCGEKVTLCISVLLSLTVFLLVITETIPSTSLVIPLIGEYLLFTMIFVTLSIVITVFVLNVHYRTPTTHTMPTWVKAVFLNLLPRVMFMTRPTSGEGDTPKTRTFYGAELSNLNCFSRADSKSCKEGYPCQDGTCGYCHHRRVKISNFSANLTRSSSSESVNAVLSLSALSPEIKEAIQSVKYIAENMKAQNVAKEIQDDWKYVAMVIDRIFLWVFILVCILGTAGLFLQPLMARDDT
Neuronal acetylcholine receptor; alpha3/beta4, sequence (P12392 whole entry): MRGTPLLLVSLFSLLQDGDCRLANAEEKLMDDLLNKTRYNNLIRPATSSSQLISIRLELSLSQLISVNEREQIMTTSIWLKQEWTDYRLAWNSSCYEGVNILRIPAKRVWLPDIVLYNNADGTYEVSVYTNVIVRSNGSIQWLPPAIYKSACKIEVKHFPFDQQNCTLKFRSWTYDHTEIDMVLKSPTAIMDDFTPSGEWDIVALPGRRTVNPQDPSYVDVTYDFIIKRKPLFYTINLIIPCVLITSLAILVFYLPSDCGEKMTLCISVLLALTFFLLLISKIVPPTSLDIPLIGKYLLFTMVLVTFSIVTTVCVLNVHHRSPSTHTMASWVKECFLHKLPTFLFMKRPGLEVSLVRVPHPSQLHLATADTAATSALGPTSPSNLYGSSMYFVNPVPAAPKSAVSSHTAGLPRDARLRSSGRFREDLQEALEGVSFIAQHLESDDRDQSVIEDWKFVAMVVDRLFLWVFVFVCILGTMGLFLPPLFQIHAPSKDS

Row | SMILES | Ki [1] [µM] | Ki [2] [nM] | Selectivity ratio [3] | also measured
1 | CCCCCCCN1C(N)=NC[C@@H]1CCCCN1C[C@@H](Cc2ccccc2)N(CC2CCC(C(C)(C)C)CC2)C1=N (stereo not given in full) | 54.4 | 2700 | – | –
2 | N=C1NC[C@H](CCCCN2C[C@H](Cc3ccc4ccccc4c3)N(CCc3ccc(Br)cc3)C2=N)N1CCc1ccc(Cl)c(Cl)c1 | – | – | -0.1 | –
3 | CC(C)CCCN1C(N)=NC[C@@H]1CCCCN1C[C@@H](Cc2ccccc2)N(CC2CCC(C(C)(C)C)CC2)C1=N (stereo not given in full) | 68.4 | 2300 | – | –
4 | N=C1NC[C@H](CCCCN2C[C@@H](Cc3ccc4ccccc4c3)N(CCc3ccc(Br)cc3)C2=N)N1CCc1ccc(Cl)c(Cl)c1 | – | – | 0.6 | –
5 | CC(C)(C)C1CCC(CN2C(=N)N(CCCC[C@H]3CN=C(N)N3CCc3cccnc3)C[C@H]2CC2CCCCC2)CC1 (stereo not given in full) | 59.7 | 340 | – | IC50 [4]: 2830 nM
6 | CC(C)(C)C1CCC(CN2C(=N)N(CCCC[C@H]3CN=C(N)N3CCc3cccnc3)C[C@@H]2Cc2ccccc2)CC1 (stereo not given in full) | 23.8 | 323 | – | IC50 [4]: 1470 nM
7 | CC(C)CCCN1C(=N)NC[C@@H]1CCCCN1C[C@@H](CC2CCCCC2)N(CCc2cccc(Br)c2)C1=N | – | – | 10.2 | –
8 | CC(C)(C)C1CCC(CN2C(=N)N(CCCC[C@H]3CN=C(N)N3CCc3cccc(F)c3)C[C@H]2CC2CCCCC2)CC1 (stereo not given in full) | 88.9 | 3730 | – | IC50 [4]: 5320 nM
9 | N=C1N(CCCC[C@H]2CN=C(N)N2CCc2cccc(F)c2)C[C@@H](CC2CCCCC2)N1CCc1cccc(Br)c1 | 20.1 | 3500 | – | –
10 | CC(C)(C)C1CCC(CN2C(=N)N(CCCC[C@H]3CNC(=N)N3CCc3cccnc3)C[C@H]2Cc2ccccc2)CC1 (stereo not given in full) | 56.5 | 118 | 20 | Activity [5]: inactive; inhibition [6]: Dose-dependent effect; Activity [7]: inactive; Activity [8]: 83%; Ratio Ki [9]: 478; inhibition [10]: 50%; Ki [11]: 9.06 µM; Activity [12]: Active; IC50 [4]: 514 nM; Activity [13]: 38%; Activity [14]: 0%
11 | N=C1NC[C@H](CCCCN2C[C@H](Cc3ccc4ccccc4c3)N(CCc3cccc(Br)c3)C2=N)N1CCc1ccc(Cl)c(Cl)c1 | – | – | 0.8 | –
12 | CC(C)(C)C1CCC(CN2CCN(CCCC[C@H]3CN=C(N)N3CCc3cccnc3)C2=N)CC1 (stereo not given in full) | 27.6 | 433 | – | IC50 [4]: 2820 nM
13 | N=C1N(CCCC[C@H]2CN=C(N)N2CCc2ccc(Cl)c(Cl)c2)C[C@@H](Cc2ccc3ccccc3c2)N1CCc1ccc(Cl)c(Cl)c1 | 347 | 47500 | – | –
14 | CCCCCCCN1C(=N)NC[C@@H]1CCCCN1C[C@@H](Cc2ccccc2)N(CC2CCC(C(C)(C)C)CC2)C1=N (stereo not given in full) | – | – | 19.3 | –
15 | CC(C)(C)C1CCC(CN2C(=N)N(CCCC[C@H]3CNC(=N)N3CCc3cccc(F)c3)C[C@H]2CC2CCCCC2)CC1 (stereo not given in full) | – | – | 25.9 | Ratio Ki [9]: 24
16 | N=C1NC[C@H](CCCCN2C[C@@H](CC3CCCCC3)N(CCc3cccc(Br)c3)C2=N)N1CCc1cccc(F)c1 | – | – | 4.8 | –
17 | CC(C)CCCN1C(N)=NC[C@@H]1CCCCN1C[C@@H](CC2CCCCC2)N(CC2CCC(C(C)(C)C)CC2)C1=N (stereo not given in full) | 78.4 | 3500 | – | –
18 | CC(C)(C)C1CCC(CN2C(=N)N(CCCC[C@H]3CNC(=N)N3CCc3cccnc3)C[C@H]2CC2CCCCC2)CC1 (stereo not given in full) | – | – | – | Ratio Ki [9]: 176
19 | CC(C)(C)C1CCC(CN2C(=N)N(CCCC[C@H]3CNC(=N)N3CCc3cccnc3)C[C@@H]2Cc2ccccc2)CC1 (stereo not given in full) | – | – | – | Ratio Ki [9]: 74
20 | CCCCCCCN1C(=N)NC[C@@H]1CCCCN1C[C@@H](CC2CCCCC2)N(CCc2cccc(Br)c2)C1=N | – | – | 7.2 | –
21 | CC(C)(C)C1CCC(CN2CCN(CCCC[C@@H]3CNC(=N)N3CCc3cccnc3)C2=N)CC1 (stereo not given in full) | 51.9 | 2220 | – | Ratio Ki [9]: 23; IC50 [4]: 2950 nM
22 | N=C1NC[C@H](CCCCN2C[C@@H](Cc3ccc4ccccc4c3)N(CCc3ccc(Cl)c(Cl)c3)C2=N)N1CCc1ccc(Cl)c(Cl)c1 | – | – | 6.3 | –
23 | CC(C)CCCN1C(=N)NC[C@@H]1CCCCN1C[C@@H](Cc2ccccc2)N(CCc2cccc(Br)c2)C1=N | 47.8 | 2600 | 17.5 | –
